Data as given in ChEMBL document CHEMBL1137467, “Synthesis and structure-activity relationships of novel 1-arylmethyl-3-aryl-1H-pyrazole-5-carbohydrazide derivatives as potential agents against A549 lung cancer cells” (Bioorg Med Chem, 2007).
Calls of active or inactive are those of the source. The rule behind the calls is not given here.

Assays:
[1] = tested on: A549; test: Growth inhibition of human A549 cells after 48 hrs; type: functional, cell-based; conditions: A549, 24 h, in the assay text read “after 24 hrs” for “after 48 hrs”
[2] = Lipophilicity, log P of the compound; type: physicochemical; conditions: octanol/water
[3] = tested on: A549; test: Growth inhibition of human A549 cells after 24 hrs; type: functional, cell-based; conditions: A549, 48 h, in the assay text read “after 48 hrs” for “after 24 hrs”
Summary of the method: (§1)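 Compounds dissolved in DMSO, final DMSO below 0.1% (v/v) in culture medium. Cells seeded in 96-well plates and treated at 10–80 μM for 24 or 48 h. Viability by MTT assay with absorbance read at 570 nm. Controls were untreated medium and 0.1% DMSO vehicle.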

[4] = tested on: A549; test: Reduction of cell viability of human A549 cells at 40 uM after 24 hrs by MTT assay; type: functional; summary of the method: as §1
[5] = tested on: A549; test: Reduction of cell viability of human A549 cells at 80 uM after 48 hrs by MTT assay; type: functional; summary of the method: as §1
[6] = tested on: A549; test: Effect on nuclear fragmentation in human A549 cells at 40 uM after 48 hrs by AO staining method; type: functional, cell-based
Summary of the method: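 Cells cultured 48 h in fresh medium with 0 or 40 μM compound, then stained with 5 μg/ml acridine orange at room temperature. Chromatin condensation and DNA fragmentation imaged by laser scanning confocal/fluorescence microscopy. Images representative of three independent experiments.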

[7] = tested on: A549; test: Induction of apoptosis in A549 cells assessed as LDH release at 40 uM after 48 hrs; type: functional, cell-based; conditions: Homo sapiens
Summary of the method: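 Culture medium collected after 48 h treatment at 40 μM and assayed for LDH release, compared against an untreated control group; n = 3.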

[8] = tested on: A549; test: Reduction of cell viability of human A549 cells at 40 uM after 48 hrs by MTT assay; type: functional; summary of the method: as §1
[9] = tested on: A549; test: Effect on cell morphology in human A549 cells assessed as cell shrinkage at 40 uM after 48 hrs; type: functional, cell-based
Summary of the method: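 Cells exposed to 40 μM compound for 24 h and 48 h, then inspected under a phase contrast microscope for shrinkage. Untreated cells served as control.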

Structure (SMILES)	IC50 [1]	logP [2]	IC50 [3]	Activity [4]	Activity [5]	Activity [6]	Activity [7]	Activity [8]	Activity [9]
NNC(=O)c1cc(-c2ccc(Cl)cc2)nn1Cc1ccccc1	232 µM	3.24	38.7 µM						
NNC(=O)c1cc(-c2ccc(Cl)cc2)nn1Cc1ccc(Cl)nc1	121 µM	3.12	30.2 µM						
COc1ccc(-c2cc(C(=O)NN)n(Cc3ccc(C(C)(C)C)cc3)n2)cc1	49.9 µM	4.6	23.9 µM	52%	6%	Active	Active	26%	
COc1ccc(-c2cc(C(=O)NN)n(Cc3ccc(Cl)nc3)n2)cc1	240 µM	2.76							
NNC(=O)c1cc(-c2ccccc2)nn1Cc1ccc(Cl)nc1	224 µM	2.52	67.7 µM						
CC(C)(C)c1ccc(Cn2nc(-c3ccccc3)cc2C(=O)NN)cc1	66.2 µM	4.49	26.6 µM	52%	15%	Active	Active	26%	Active
COc1ccc(-c2cc(C(=O)NN)n(Cc3ccccc3)n2)cc1	550 µM	2.87							
CC(C)(C)c1ccc(Cn2nc(-c3ccc(Cl)cc3)cc2C(=O)NN)cc1	68.3 µM	4.94	18.5 µM	52%	13%	Active	Active	26%	
NNC(=O)c1cc(-c2ccccc2)nn1Cc1ccccc1	440 µM	2.73							
